Data on 22 molecules can be found in ChEMBL document CHEMBL1151690, “The design, synthesis, and anti-tumor mechanism study of N-phosphoryl amino acid modified resveratrol analogues” (Bioorg Med Chem, 2008).

Experiment [1] can be described thus: Antiproliferative activity against human CNE1 cells after 72 hrs by MTT assay. The following applies: CNE. The format is functional, cell-based. In short, it runs like this:
(§1)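 MTT assay. Cells were grown in DMEM with 10% FBS, penicillin and streptomycin at 37 °C in 5% CO2, seeded in 96-well plates and exposed to compounds at 0.5–100 μM for 72 h. They were then given MTT (5 mg/ml) for 4 h, the formazan was dissolved in DMSO and A595 was read. IC50 is the mean ± SEM of three experiments.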

The nature of experiment [2]: (§2) Antiproliferative activity against human CNE2 cells after 72 hrs by MTT assay. The class given is functional, cell-based. The following applies: CNE-2, 72 h. In short, it runs like this:
as §1

Experiment [3] deals with CNE-2. In words: Antiproliferative activity against human CNE2 cells at 5.19 uM by MTT assay. The class given is functional, cell-based. The conditions noted are these: TDE = time-dependent effect.
Experiment [4] can be described thus: Cell cycle arrest in human CNE2 cells assessed as accumulation at sub-G0-G1 phase visualized by propidium iodide staining at 50 uM after 24 hrs by flow cytometry. The format is functional, cell-based. The following applies: CNE-2. In a few lines: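 CNE-2 cells were treated at 50 μM for 24 h, stained with propidium iodide and analysed by flow cytometry of DNA-content histograms. Apoptotic events were scored as the sub-G0–G1 population, and the cell-cycle phase distribution was also recorded.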
(Flow cytometry measures light scatter and fluorescence of single cells or particles in a stream.)

Experiment [5] concerns K562. Description: Antiproliferative activity against human K-562 cells after 72 hrs by MTT assay. The class given is functional, cell-based. The conditions noted are these: K562, 72 h. In a few lines:
(§3)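 IC50 from 72 h of compound treatment, reported as the mean ± SEM of three experiments, with significance set at P < 0.05.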

Experiment [6] relates to CNE-2. The experiment is described as §2. The format is functional, cell-based. In a few lines: as §1
Experiment [7] concerns HeLa. In words: Antiproliferative activity against human HeLa cells after 72 hrs by MTT assay. The class given is functional, cell-based. In short, it runs like this:
as §3

In experiment [8] the test system is CNE-2. In words: Induction of apoptosis in human CNE2 cells assessed as DNA fragmentation at 50 uM after 24 hrs by agarose gel electrophoresis. The format is functional, cell-based. In short, it runs like this: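 CNE-2 cells were treated at 50 μM for 24 h, with untreated cells as control. DNA was obtained by standard digestion and organic extraction, run on a 2% agarose gel and stained with ethidium bromide to detect ladders.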

For experiment [9], the system named is CNE-2. In words: Induction of apoptosis in human CNE2 cells assessed as caspase 3-mediated PARP cleavage at 50 uM after 24 hrs by enhanced chemiluminescence detection. The class given is functional, cell-based. In a few lines: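 CNE-2 cells were treated at 50 μM for 24 h and lysed on ice for 30 min in Tris/EDTA/NaCl/SDS/Triton/deoxycholate/PMSF buffer. Cytosolic protein (25 μg, 15,000g supernatant) was run on 12% SDS-PAGE and blotted to nitrocellulose. Blots were probed with anti-PARP (1:1000) in milk block, and the 89 kDa cleaved band was detected by ECL.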

Experiment [10] deals with CNE-2. In words: Antiproliferative activity against human CNE2 cells at 5.06 uM by MTT assay. The format is functional, cell-based. The conditions noted are these: TDE = time-dependent effect. (Tetrazolium dyes change colour on reduction, which living cells bring about.)
In experiment [11] the test system is CNE-2. Description: Antiproliferative activity against human CNE2 cells at 9.86 uM by MTT assay. The following applies: TDE = time-dependent effect. The class given is functional, cell-based. In a few lines:
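CNE-2 nasopharyngeal carcinoma cells were grown in DMEM with 10% FBS and penicillin/streptomycin at 37 °C under 5% CO2. Cells were seeded in 96-well plates and exposed to compound at 0.5–100 µM for 24, 48 or 72 h; tabulated values are from 72 h. MTT (5 mg/ml) was added for 4 h, formazan dissolved in DMSO, A595 read. IC50 reported as mean ± SEM, three experiments.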

Experiment [12] relates to CNE-2. Description: Induction of apoptosis in human CNE2 cells assessed as early stage apoptotic cell count at 25 uM after 24 hrs by Annexin-V-FITC/PI binding assay. The class given is functional. In short, it runs like this:
(§4)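 CNE-2 cells were treated at 5, 10, 25 or 50 μM for 24 h, collected, washed in ice-cold PBS, stained with Annexin-V-FITC and PI, and analysed by flow cytometry. Annexin-V+/PI− cells were counted as early apoptotic and double-positive cells as late apoptotic.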

In experiment [13] the test system is CNE-2. In words: Antiproliferative activity against human CNE2 cells at 3.45 uM by MTT assay. The format is functional, cell-based. The following applies: TDE = time-dependent effect.
For experiment [14], the system named is CNE-2. In words: Induction of apoptosis in human CNE2 cells assessed as early stage apoptotic cell count at 50 uM after 24 hrs by Annexin-V-FITC/PI binding assay. The format is functional. In a few lines: as §4
The subject of experiment [15] is CNE-2. Description: Induction of apoptosis in human CNE2 cells assessed as intracellular ROS production visualized by DCFH-DA after 30 hrs by FACS analysis. The class given is functional, cell-based. In short, it runs like this: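 CNE-2 cells were treated at 50 μM for 0–30 h (0, 2, 4, 6, 8, 13, 19, 24, 30 h), trypsinized, centrifuged and PBS-washed. They were loaded with DCFH-DA (10 μM) at 37 °C for 30 min, and the percentage of cells with higher DCF fluorescence was measured by FACS.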

Experiment [16] concerns CNE-2. Description: Induction of apoptosis in human CNE2 cells assessed as early stage apoptotic cell count at 10 uM after 24 hrs by Annexin-V-FITC/PI binding assay. The class given is functional. In a few lines:
as §4

Experiment [17] concerns CNE-2. In words: Induction of apoptosis in human CNE2 cells assessed as late stage apoptotic cell count at 25 uM after 24 hrs by Annexin-V-FITC/PI binding assay. The format is functional. In a few lines: as §4
Experiment [18] has as its system CNE-2. In words: Induction of apoptosis in human CNE2 cells assessed as late stage apoptotic cell count at 50 uM after 24 hrs by Annexin-V-FITC/PI binding assay. The class given is functional. In short, it runs like this: as §4
In experiment [19] the test system is CNE-2. Description: Induction of apoptosis in human CNE2 cells assessed as increase in caspase 9 activity at 50 uM upto 24 hrs. The format is functional, cell-based. In short, it runs like this: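 CNE-2 cells were treated at 50 μM for 0, 2, 4, 8, 14 and 24 h, trypsinized, PBS-washed and lysed on ice for 15 min. Lysates were spun at 20,000g at 4 °C, and 0.1 mg protein (Bradford) was incubated with Ac-LEHD-pNA for 2 h at 37 °C. pNA release was recorded at A405.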

In experiment [20] the test system is CNE-2. In words: Induction of apoptosis in human CNE2 cells assessed as early stage apoptotic cell count at 5 uM after 24 hrs by Annexin-V-FITC/PI binding assay. The class given is functional. In short, it runs like this:
as §4

Experiment [21] relates to CNE-2. In words: Induction of apoptosis in human CNE2 cells assessed as late stage apoptotic cell count at 10 uM after 24 hrs by Annexin-V-FITC/PI binding assay. The format is functional. In short, it runs like this:
as §4

Experiment [22] has as its system CNE-2. Description: Induction of apoptosis in human CNE2 cells assessed as late stage apoptotic cell count at 5 uM after 24 hrs by Annexin-V-FITC/PI binding assay. The class given is functional. In a few lines: as §4

The structures appear in SMILES notation. Active and inactive are the calls of the source. The rule behind the calls is not given here.

For the molecule `COc1cc(/C=C/c2ccc(NC(=O)CCNP(=O)(OC(C)C)OC(C)C)cc2)cc(OC)c1`, the half-maximal inhibitory concentration (IC50) (commonly the concentration that gives 50% inhibition) was 10.1 µM in experiment [1] and 8.19 µM in experiment [2].

Take `CC(C)OP(=O)(N[C@@H](Cc1ccccc1)C(=O)Nc1ccc(/C=C/c2ccccc2)cc1)OC(C)C`: the 50% inhibitory concentration (IC50) in experiment [1] was found to be 83.7 µM; in [2], 92.1 µM.

`CC(C)OP(=O)(NCCCC(=O)Nc1ccc(/C=C/c2ccccc2)cc1)OC(C)C`: the results for the half-maximal inhibitory concentration (IC50) in experiment [1] and in experiment [2] were 9.03 µM and 6.47 µM, respectively.

For the molecule `CC(C)C[C@H](NP(=O)(OC(C)C)OC(C)C)C(=O)Nc1ccc(/C=C/c2ccccc2)cc1`, the IC50 came to 54.3 µM in experiment [1] and 65.6 µM in [2].

With `Oc1ccc(/C=C/c2cc(O)cc(O)c2)cc1` [RESVERATROL], the concentration for half-maximal inhibition (IC50) in [1] amounted to 67.6 µM; in [2] it was 52.3 µM.

On to `COc1cc(/C=C/c2ccc(NC(=O)[C@H](Cc3ccccc3)NP(=O)(OC(C)C)OC(C)C)cc2)cc(OC)c1`, for which the concentration for half-maximal inhibition (IC50) in [1] was determined as 43.4 µM; in [2], 9.83 µM.

Take `CC(C)OP(=O)(NCCCCC(=O)Nc1ccc(/C=C/c2ccccc2)cc1)OC(C)C`: the IC50 in experiment [1] is 6.36 µM; in experiment [5] it was 9.58 µM; in experiment [2] it was 5.19 µM; in [7], 9.75 µM. In addition, the Activity result was “tde” in experiment [3], 45.3% in experiment [4] and “Dose-dependent effect” in experiment [6]. Also, the result in experiment [8] and in experiment [9] was Active.

Consider `COc1cc(/C=C/c2ccc(NC(=O)CCCCCNP(=O)(OC(C)C)OC(C)C)cc2)cc(OC)c1`, for which the IC50 came out at 6.37 µM in [1], 6.89 µM in experiment [5], 5.06 µM in [2] and 6.41 µM in experiment [7]. The values for the Activity in experiment [4], in experiment [6] and in experiment [10] were 57%, “Dose-dependent effect” and “tde”, respectively. For the same molecule, the result in [8] and in [9] was Active.

For the molecule `COc1cc(/C=C/c2ccc(NC(=O)[C@H](CC(C)C)NP(=O)(OC(C)C)OC(C)C)cc2)cc(OC)c1`, the IC50 in experiment [1] was found to be 55.3 µM; in experiment [2], 14.3 µM.

Consider `CC(C)OP(=O)(N[C@@H](C)C(=O)Nc1ccc(/C=C/c2ccccc2)cc1)OC(C)C`, for which the IC50 in experiment [1] was found to be 25.4 µM; in experiment [2], 12.8 µM.

`CC(C)OP(=O)(NCCCCCC(=O)Nc1ccc(/C=C/c2ccccc2)cc1)OC(C)C`: the results for the IC50 in experiment [1] and in experiment [2] were 8.58 µM and 24.3 µM, respectively.

Consider `COc1cc(/C=C/c2ccc(NC(=O)[C@@H]3CCCN3P(=O)(OC(C)C)OC(C)C)cc2)cc(OC)c1`, for which the half-maximal inhibitory concentration (IC50) came out at 8.11 µM in [1], 9.15 µM in experiment [5], 9.86 µM in [2] and 9.53 µM in experiment [7]. The values for the Activity in experiment [4], in experiment [6] and in experiment [11] were 32.1%, “Dose-dependent effect” and “tde”, respectively. The result in experiment [8] and in experiment [9] was Active.

`CC(C)OP(=O)(N[C@H](C(=O)Nc1ccc(/C=C/c2ccccc2)cc1)C(C)C)OC(C)C`: the IC50 came to 49.3 µM in experiment [1] and 128 µM in experiment [2].

As to `CC(C)OP(=O)(NCC(=O)Nc1ccc(/C=C/c2ccccc2)cc1)OC(C)C`, the 50% inhibitory concentration (IC50) in experiment [1] worked out at 7.5 µM; in [2], 7.01 µM.

With `COc1cc(/C=C/c2ccc(NC(=O)CCCNP(=O)(OC(C)C)OC(C)C)cc2)cc(OC)c1`, the IC50 stood at 12.3 µM in [1] and 15.2 µM in [2].

Turning to `CC(C)OP(=O)(OC(C)C)N1CCC[C@H]1C(=O)Nc1ccc(/C=C/c2ccccc2)cc1`, the half-maximal inhibitory concentration (IC50) was determined as 10.1 µM in experiment [1] and 12.2 µM in experiment [2].

Turning to `COc1cc(/C=C/c2ccc(NC(=O)CNP(=O)(OC(C)C)OC(C)C)cc2)cc(OC)c1`, the IC50 came to 8.91 µM in [1] and 7.12 µM in experiment [2].

As to `COc1cc(/C=C/c2ccc(NC(=O)CCCCNP(=O)(OC(C)C)OC(C)C)cc2)cc(OC)c1`, the Activity in experiment [12] is 21.24%; in experiment [13], “tde”; in experiment [14], 18.78%; in [4], 91.6%; in experiment [16], 16.24%; in experiment [17], 41.12%. Moreover, the Activity is 66.79% in [18]; “Dose-dependent effect” in [6]; 6.45% in experiment [20]; 22.51% in experiment [21]; 9.86% in experiment [22]. For the same molecule, the IC50 in [1] was determined as 5.67 µM; in experiment [5] it was 5.32 µM; in experiment [2] it was 3.45 µM; in experiment [7] it was 5.62 µM. The result in experiment [15], in experiment [19], in experiment [8] and in experiment [9] was Active.

With `COc1cc(/C=C/c2ccc(NC(=O)[C@@H](NP(=O)(OC(C)C)OC(C)C)C(C)C)cc2)cc(OC)c1`, the concentration for half-maximal inhibition (IC50) in experiment [1] amounted to 116 µM; in [2], 77.4 µM.

`COc1cc(/C=C/c2ccc(NC(=O)[C@H](C)NP(=O)(OC(C)C)OC(C)C)cc2)cc(OC)c1`: the half-inhibitory concentration (IC50) is 29.2 µM in experiment [1] and 11.7 µM in experiment [2].

With `CC(C)OP(=O)(NCCC(=O)Nc1ccc(/C=C/c2ccccc2)cc1)OC(C)C`, the 50% inhibitory concentration (IC50) in experiment [1] worked out at 29.8 µM; in experiment [2] it was 6.81 µM.

As to `Nc1ccc(/C=C/c2ccccc2)cc1` [(E)-4-STYRYLANILINE], the IC50 in experiment [1] worked out at 54.5 µM; in experiment [2], 98.7 µM.
